What was measured:
[1] = molecular target: GABA-A receptor; anion channel; experiment: Displacement of [3H]flunitrazepam from GABA-A benzodiazepine receptor of rat cerebral cortex membrane; format: tissue-based
Method in brief: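 Rat cerebral cortex homogenised in ice-cold 50 mM Tris-HCl pH 7.4, washed by centrifugation, frozen at -20 °C ≥24 h. Filtration on glass fibre, scintillation counting, duplicates; IC50 by Hofstee analysis.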

[2] = molecular target: GABA-A receptor; anion channel; experiment: Displacement of [3H]beta-CCE from GABA-A benzodiazepine receptor of rat cerebral cortex membranes; format: cell membranes, Membrane
Method in brief: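 Rat cerebral cortex membranes, washed in 50 mM Tris-HCl pH 7.4, stored at −20 °C for at least 24 h. 60 µg protein incubated 60 min at 0 °C with 0.4 nM [3H]-β-CCE (final) and test compound from 5×10^-10 to 10^-5 M. Nonspecific binding was defined with 1 µM unlabeled β-CCE. Bound ligand collected by GF/B filtration and counted by scintillation. Duplicates; IC50 from Hofstee analysis.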

[3] = molecular target: T1, GABA-A receptor; anion channel (Mus musculus) (UniProt Q8BHJ7+P26048+Q8QZW7+P50571+Q9R0Y8+P22723+A2AMW3+P62812+Q9JLF1+P26049+P22933+Q9D6F4+P63080+P27681+P16305); experiment: In vivo binding of [3H]flunitrazepam to GABA-A benzodiazepine receptor of mouse hippocampus after maximal Diazepam (10 mg/kg, 40 min); format: organism-based
Method in brief: (§1)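 Nonspecific in vivo binding. Diazepam 10 mg/kg was given to male Swiss mice 40 min before iv [3H]flunitrazepam (200 µCi/kg) and 60 min before decapitation. Cerebellum, cortex and hippocampus were homogenized in cold 50 mM Tris-HCl pH 7.4. Crude homogenate (12 mg wet tissue) was filtered on GF/B and counted, as pCi/mg wet tissue.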

[4] = molecular target: T1, GABA-A receptor; anion channel (Mus musculus); experiment: In vivo displacement of [3H]flunitrazepam to GABA-A benzodiazepine receptor of mouse cerebellum at 10 mg/kg, 10 min; format: organism-based; set-up: dose 10 mg/kg
Method in brief: (§2)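 Male Swiss mice received [3H]flunitrazepam 200 µCi/kg iv via tail vein. Test compound, 10 mg/kg suspended in Tween 80, was given 10 min later and 10 min before decapitation. Cerebellum, cortex and hippocampus were homogenized in cold 50 mM Tris-HCl pH 7.4. Crude homogenate (12 mg wet tissue) was filtered on GF/B and counted, as pCi/mg wet tissue.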

[5] = molecular target: T1, GABA-A receptor; anion channel (Mus musculus); experiment: In vivo binding of [3H]flunitrazepam to GABA-A benzodiazepine receptor of mouse cortex after maximal Diazepam (10 mg/kg, 40 min); format: organism-based; method in brief: as §1
[6] = molecular target: T1, GABA-A receptor; anion channel (Mus musculus); experiment: In vivo displacement of [3H]flunitrazepam to GABA-A benzodiazepine receptor of mouse cortex at 10 mg/kg, 10 min; format: organism-based; set-up: dose 10 mg/kg; method in brief: as §2
[7] = molecular target: T1, GABA-A receptor; anion channel (Mus musculus); experiment: In vivo total binding of [3H]flunitrazepam (200uCi/kg, 20 min) to GABA-A benzodiazepine receptor of mouse hippocampus; format: organism-based
Method in brief: (§3)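 Male Swiss mice received [3H]flunitrazepam 200 µCi/kg in saline via tail vein, 20 min before decapitation. Cerebellum, cortex and hippocampus were dissected on ice and homogenized in ice-cold 50 mM Tris-HCl pH 7.4. Two 600-µL aliquots (12 mg wet tissue) were filtered on GF/B, washed twice and counted. Results given as pCi/mg wet tissue.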

[8] = molecular target: T1, GABA-A receptor; anion channel (Mus musculus); experiment: In vivo displacement of [3H]flunitrazepam to GABA-A benzodiazepine receptor of mouse hippocampus at 10 mg/kg, 10 min; format: organism-based; set-up: dose 10 mg/kg; method in brief: as §2
[9] = molecular target: T1, GABA-A receptor; anion channel (Mus musculus); experiment: In vivo total binding of [3H]flunitrazepam (200uCi/kg, 20 min) to GABA-A benzodiazepine receptor of mouse cerebellum; format: organism-based; method in brief: as §3
[10] = molecular target: T1, GABA-A receptor; anion channel (Mus musculus); experiment: In vivo binding of [3H]flunitrazepam to GABA-A benzodiazepine receptor of mouse cerebellum after maximal Diazepam (10mg/kg, 40 min); format: organism-based; method in brief: as §1
[11] = molecular target: T1, GABA-A receptor; anion channel (Mus musculus); experiment: In vivo total binding of [3H]flunitrazepam (200uCi/kg, 20 min) to GABA-A benzodiazepine receptor of mouse cortex; format: organism-based; method in brief: as §3

SMILES	IC50 [1] [nM]	IC50 [2] [nM]	other results
O=C1Nc2ccccc2C(=O)N2Cc3[nH]c4ccccc4c3CC12 (stereo unspecified)	> 100000	> 100000	–
O=C1Nc2ccccc2CN2Cc3[nH]c4ccccc4c3CC12 (stereo unspecified)	> 100000	> 100000	–
O=c1[nH]c2ccccc2c(=O)n2cc3nc4ccccc4c-3cc12	23	47	Binding [3]: 25.6 pCi mg-1; Total binding [4]: 78.8 pCi mg-1; Binding [5]: 26.7 pCi mg-1; Total binding [6]: 88 pCi mg-1; Total binding [7]: 95.5 pCi mg-1; Total binding [8]: 96.8 pCi mg-1; Total binding [9]: 71.2 pCi mg-1; Binding [10]: 24.1 pCi mg-1; Total binding [11]: 85 pCi mg-1
CCOC(=O)C1=CC2c3ccccc3NC2C=N1 (stereo unspecified)	2.5	6	–
O=C1Nc2ccccc2Cn2cc3nc4ccccc4c-3cc21	6000	2000	–
CN1C(=O)CN=C(c2ccccc2F)c2cc([N+](=O)[O-])ccc21 [FLUNITRAZEPAM]	3	8	–
